Assay results: ChEMBL document CHEMBL2440012, “Design, synthesis and anticonvulsant properties of new N-Mannich bases derived from 3-phenylpyrrolidine-2,5-diones” (Bioorg Med Chem, 2013)
The source made the active and inactive calls. The rule behind the calls is not given here.

Legend:
[1] = test system: Mus musculus; assay: Anticonvulsant activity in albino CF1 mouse assessed as protection against maximal electroshock-induced seizures at 300 mg/kg, ip measured after 0.5 hr; type: functional, organism-based; parameters: dose 300 mg/kg
In short: (§1)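 Male CF-1 mice given ip suspension in 0.5% methylcellulose/water at 30, 100 and 300 mg/kg; MES, scPTZ (pentylenetetrazole 85 mg/kg sc, CD97 dose for clonic seizures ≥5 s) and rotarod (inability to hold balance 1 min in each of three trials) assessed at 0.5 and 4 h; value is minimum dose active in half or more animals.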

[2] = test system: Mus musculus; assay: Neurotoxicity in albino CF1 mouse assessed as minimum motor impairment at 300 mg/kg, ip measured after 0.5 hr by rotorod test; type: toxicity, organism-based; parameters: dose 300 mg/kg, route intraperitoneal; details: in vivo; in short: as §1
[3] = test system: Rattus norvegicus; assay: Anticonvulsant activity in albino Sprague-Dawley rat assessed as protection against maximal electroshock-induced seizures at 30 mg/kg, po measured after 0.5 hr; type: functional
In short: (§2)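 Male Sprague-Dawley rats, four per group, dosed p.o. at 30 mg/kg in 0.5% methylcellulose/water suspension; MES test at 0.25, 0.5, 1, 2 and 4 h, motor impairment examined in parallel; number of rats out of four protected.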

[4] = test system: Rattus norvegicus; assay: Anticonvulsant activity in albino Sprague-Dawley rat assessed as protection against maximal electroshock-induced seizures at 30 mg/kg, po measured after 0.25 hr; type: functional; in short: as §2
[5] = test system: Rattus norvegicus; assay: Anticonvulsant activity in albino Sprague-Dawley rat assessed as protection against maximal electroshock-induced seizures at 30 mg/kg, po measured after 1 hr; type: functional; in short: as §2
[6] = test system: Rattus norvegicus; assay: Anticonvulsant activity in albino Sprague-Dawley rat assessed as protection against maximal electroshock-induced seizures at 30 mg/kg, po measured after 2 hrs; type: functional; in short: as §2
[7] = test system: Mus musculus; assay: Anticonvulsant activity in albino CF1 mouse assessed as protection against subcutaneous pentylenetetrazole-induced convulsion at 300 mg/kg, ip measured after 0.5 hrs; type: functional, organism-based; parameters: dose 300 mg/kg; in short: as §1
[8] = test system: Mus musculus; assay: Anticonvulsant activity in albino CF1 mouse assessed as protection against subcutaneous pentylenetetrazole-induced convulsion at 300 mg/kg, ip measured after 4 hrs; type: functional, organism-based; parameters: dose 300 mg/kg; in short: as §1
[9] = test system: Mus musculus; assay: Toxicity in albino CF1 mouse assessed as diarrhea at 300 mg/kg, ip measured after 4 hrs by rotorod test; type: organism-based; parameters: dose 300 mg/kg, route intraperitoneal; details: in vivo
[10] = test system: Mus musculus; assay: Anticonvulsant activity in ip dosed albino CF1 mouse assessed as protection against maximal electroshock-induced seizures in half or more animals measured after 4 hrs; type: functional; details: read-out: MED; in short: as §1
[11] = test system: Rattus norvegicus; assay: Anticonvulsant activity in albino Sprague-Dawley rat assessed as protection against maximal electroshock-induced seizures at 30 mg/kg, po measured after 4 hrs; type: functional; in short: as §2
[12] = test system: Mus musculus; assay: Anticonvulsant activity against 6 Hz psychomotor seizure in ip dosed albino CF1 mouse by minimal clonic seizure test; type: functional
[13] = test system: Rattus norvegicus; assay: Anticonvulsant activity in po dosed albino Sprague-Dawley rat assessed as protection against maximal electroshock-induced seizures; type: functional
[14] = test system: Mus musculus; assay: Neurotoxicity in ip dosed albino CF1 mouse assessed as time to peak effect by rotorod test; type: toxicity, organism-based; details: in vivo
[15] = test system: Mus musculus; assay: Anticonvulsant activity in albino CF1 mouse assessed as assessed as protection against 6 Hz psychomotor seizure at 75 mg/kg, ip after 1 hr by minimal clonic seizure test; type: functional; details: route intraperitoneal
In short: (§3)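 Male CF-1 mice, groups of four, dosed ip in 0.5% methylcellulose/water suspension, then challenged by 6-Hz corneal stimulation at 32 mA (0.2 ms pulses, 3 s, constant current) at 0.25, 0.5, 1, 2 or 4 h; count of mice out of four protected from stunned posture/clonic seizure.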

[16] = test system: Mus musculus; assay: Anticonvulsant activity in albino CF1 mouse assessed as assessed as protection against 6 Hz psychomotor seizure at 75 mg/kg, ip after 0.25 hr by minimal clonic seizure test; type: functional; details: route intraperitoneal; in short: as §3
[17] = test system: Mus musculus; assay: Neurotoxicity in albino CF1 mouse assessed as minimum motor impairment at 300 mg/kg, ip measured after 4 hrs by rotorod test; type: toxicity, organism-based; parameters: dose 300 mg/kg, route intraperitoneal; details: in vivo; in short: as §1
[18] = test system: Mus musculus; assay: Anticonvulsant activity in albino CF1 mouse assessed as assessed as protection against 6 Hz psychomotor seizure at 75 mg/kg, ip after 2 hrs by minimal clonic seizure test; type: functional; details: route intraperitoneal; in short: as §3
[19] = test system: Mus musculus; assay: Protection index, ratio of TD50 for neurotoxicity in ip dosed albino CF1 mouse by rotorod test to ED50 for anticonvulsant activity in ip dosed albino CF1 mouse by 6 Hz psychomotor seizure test; type: functional
[20] = test system: Rattus norvegicus; assay: Anticonvulsant activity in po dosed albino Sprague-Dawley rat assessed as protection against subcutaneous pentylenetetrazole-induced convulsion; type: functional
[21] = test system: Mus musculus; assay: Toxicity in albino CF1 mouse assessed as myoclonic jerks at 300 mg/kg, ip measured after 0.5 hr by rotorod test; type: organism-based; parameters: dose 300 mg/kg, route intraperitoneal; details: in vivo
[22] = test system: Mus musculus; assay: Neurotoxicity in ip dosed albino CF1 mouse assessed as minimum motor impairment in half or more animals measured after 0.5 hrs by rotorod test; type: toxicity, organism-based; details: in vivo; in short: as §1
[23] = test system: Mus musculus; assay: Anticonvulsant activity in albino CF1 mouse assessed as assessed as protection against 6 Hz psychomotor seizure at 75 mg/kg, ip after 0.5 hr by minimal clonic seizure test; type: functional; details: route intraperitoneal; in short: as §3
[24] = test system: Mus musculus; assay: Anticonvulsant activity against 6 Hz psychomotor seizure in ip dosed albino CF1 mouse assessed as time to peak effect by minimal clonic seizure test; type: functional
[25] = test system: Rattus norvegicus; assay: Anticonvulsant activity against […] subcutaneous pentylenetetrazole-induced convulsion in po dosed albino Sprague-Dawley rat assessed as time to peak effect; type: functional
[26] = test system: Mus musculus; assay: Anticonvulsant activity in ip dosed albino CF1 mouse assessed as protection against maximal electroshock-induced seizures in half or more animals measured after 0.5 hr; type: functional; details: read-out: MED; in short: as §1
[27] = test system: Rattus norvegicus; assay: Protection index, ratio of TD50 for neurotoxicity in po dosed albino Sprague-Dawley rat by rotorod test to ED50 for anticonvulsant activity in po dosed albino Sprague-Dawley rat by MES test; type: functional
[28] = test system: Rattus norvegicus; assay: Anticonvulsant activity against maximal electroshock-induced seizures in po dosed albino Sprague-Dawley rat assessed as time to peak effect; type: functional
[29] = test system: Mus musculus; assay: Anticonvulsant activity in albino CF1 mouse assessed as assessed as protection against 6 Hz psychomotor seizure at 75 mg/kg, ip after 4 hrs by minimal clonic seizure test; type: functional; details: route intraperitoneal; in short: as §3
[30] = Neurotoxicity in ip dosed albino CF1 mouse by rotorod test; type: toxicity, organism-based; details: in vivo
[31] = Neurotoxicity in po dosed albino Sprague-Dawley rat assessed as minimum motor impairment by rotorod test; type: toxicity, organism-based; details: in vivo
[32] = test system: Rattus norvegicus; assay: Protection index, ratio of TD50 for neurotoxicity in po dosed albino Sprague-Dawley rat by rotorod test to ED50 for anticonvulsant activity in po dosed albino Sprague-Dawley rat by scPTZ test; type: functional
In short: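 Male Sprague-Dawley rats, compound suspended in 0.5% methylcellulose/water and given orally; tested at the time of peak effect. scPTZ: 70 mg/kg pentylenetetrazole sc; the end-point is clonic seizures lasting at least 5 s. Rotarod: motor impairment is failure to keep balance for 1 min in each of three trials. Groups of at least eight rats received several doses until at least three points fell within 10–90% effect. ED50, TD50 and 95% confidence intervals were derived by regression; PI = TD50/ED50.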

[33] = test system: Rattus norvegicus; assay: Neurotoxicity in po dosed albino Sprague-Dawley rat assessed as time to peak effect by rotorod test; type: toxicity, organism-based; details: in vivo

For `O=C1CC(c2ccccc2Cl)C(=O)N1CN1CCN(c2ncccn2)CC1` (racemic), the Activity [1] was “inactive”, the Activity [2] was “Non-toxic” and the Activity [3] was “inactive”. The Activity [4] was “inactive”, the Activity [5] was “inactive” and the Activity [6] was “inactive”. The Activity [7] was “inactive”, the Activity [8] was “inactive” and the MED [9] was 300 mg/kg. The minimal effective dose [10] was 100 mg/kg and the Activity [11] was “inactive”.

`O=C1CC(c2ccccc2Cl)C(=O)N1CN1CCC(Cc2ccccc2)CC1` (racemic) showed an ED50 [12] of 84.6 mg/kg, an ED50 [13] of 37.6 mg/kg and an Activity [3] of 75%. It also gave a Time [14] of 0.5 h, an Activity [4] of 25% and an Activity [15] of 0%. The Activity [16] was 0%, the Activity [17] was “Non-toxic” and the Activity [5] was 75%. The Activity [18] was 25%, the “Ratio TD50/ED50” value [19] was 3.26 and the ED50 [20] was 107 mg/kg. For the same compound, the Activity [6] was 25%, the Activity [7] was “inactive” and the MED [21] was 100 mg/kg. For the same compound, the MED [22] was 300 mg/kg, the Activity [23] was 75% and the Time [24] was 0.5 h. For the same compound, the Time [25] was 1 h, the minimal effective dose [26] was 300 mg/kg and the “Ratio TD50/ED50” value [27] was greater than 13.28. It also gave a Time [28] of 1 h, a minimal effective dose [10] of 100 mg/kg and an Activity [29] of 0%. The TD50 [30] was 275 mg/kg, the Activity [11] was “inactive” and the TD50 [31] was greater than 500 mg/kg. For the same compound, the “Ratio TD50/ED50” value [32] was greater than 4.68 and the Time [33] was 1 h.
